PostGolgi ctrl = growth inhibition of yeast control strain, primary screen, counter-screen for post-Golgi transport modulator project. 5% of 98,000 active. inhibition, % at 10 µM. efflux-deficient yeast background strain, growth absorbance A615, 16 h. AID 738, 2007; in the data active = inhibition above about 30%
PostGolgi yeast = phenotypic screen on post-Golgi transport, primary screen. AID 739, 2007. inhibition, % at 10 µM. post-Golgi transport phenotypic cell assay. 0.9% of 98,000 active; in the data active = inhibition above about 30%;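 also: yeast cells grown in 1536-well plates; yeast grown about 18 h at 30C before absorbance read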
PTK2B oligo ant = antagonists of Pyk2 self-association, primary screen, Q293 cells, FERM NanoBiT luminescence, HTS. Protein-tyrosine kinase 2-beta (Homo sapiens), Q14289. stronger effect = lower value. z-score (the deposit names both 25 µM and 10 µM). 0.83% of 99,000 active. AID 1347419, 2020;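 active = Z-score of -3 or lower, scaled per plate to the spread of control and sample wells; inactive = z-score above -3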;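 also: negative z-score means lost luminescence so less FERM oligomerization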
Target sequence (Q14289 whole entry, looked up): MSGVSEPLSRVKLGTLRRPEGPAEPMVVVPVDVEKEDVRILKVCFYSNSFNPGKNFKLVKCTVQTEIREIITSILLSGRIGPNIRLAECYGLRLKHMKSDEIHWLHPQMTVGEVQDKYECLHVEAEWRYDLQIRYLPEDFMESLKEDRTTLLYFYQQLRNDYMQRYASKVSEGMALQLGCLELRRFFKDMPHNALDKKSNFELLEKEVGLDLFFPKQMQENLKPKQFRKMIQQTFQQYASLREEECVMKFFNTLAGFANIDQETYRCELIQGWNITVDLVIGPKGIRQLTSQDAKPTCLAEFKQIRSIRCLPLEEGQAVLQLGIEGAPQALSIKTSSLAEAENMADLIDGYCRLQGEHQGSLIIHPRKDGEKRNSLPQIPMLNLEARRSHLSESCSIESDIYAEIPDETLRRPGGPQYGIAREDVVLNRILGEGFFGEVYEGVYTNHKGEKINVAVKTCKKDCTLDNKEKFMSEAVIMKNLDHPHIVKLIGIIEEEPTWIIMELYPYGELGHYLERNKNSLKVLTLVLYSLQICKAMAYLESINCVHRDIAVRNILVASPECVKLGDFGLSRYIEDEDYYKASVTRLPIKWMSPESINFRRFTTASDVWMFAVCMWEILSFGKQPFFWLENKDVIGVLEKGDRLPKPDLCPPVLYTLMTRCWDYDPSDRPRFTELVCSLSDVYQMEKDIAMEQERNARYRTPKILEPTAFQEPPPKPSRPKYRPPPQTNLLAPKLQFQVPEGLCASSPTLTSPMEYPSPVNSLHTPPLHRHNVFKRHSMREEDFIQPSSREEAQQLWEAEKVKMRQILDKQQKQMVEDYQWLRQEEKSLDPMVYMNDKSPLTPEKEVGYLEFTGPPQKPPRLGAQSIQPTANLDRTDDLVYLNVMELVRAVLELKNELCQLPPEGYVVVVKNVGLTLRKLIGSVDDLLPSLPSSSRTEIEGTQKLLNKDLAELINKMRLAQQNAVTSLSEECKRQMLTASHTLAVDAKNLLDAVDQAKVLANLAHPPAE
tolC growth inh = growth inhibitors of E. coli tolC mutant, primary screen, strain BW25113 ΔtolC::kan, 384-well. 2.2% of 65,000 active. growth inhibition, % at 10 µM (by protocol). OD615;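 active = growth inhibition at or above a cutoff equal to the mean over every tested compound plus 3 SD, cut at about 60% in these data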;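 also: growth measured after 20 h incubation at 37 °C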
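signal = optical density read at 615 nm | test system = E. coli ΔtolC::kan strain BW25113 | timing = 20 h compound exposure of bacteria at 37 °C | buffer or medium = LB medium plus 50 µg/mL kanamycin | compound dosing = 10 µM final, single dose | evaluation = % inhibition of E. coli growth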
Candida biofilm = clotrimazole potentiators killing Candida biofilms, primary screen, with clotrimazole, Alamar Blue; 0.14% of 85,000 active; C. albicans biofilm + clotrimazole; inhibition, % at 6 µM; AID 834, 2007;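 active = inhibition above 20%; inactive = inhibition below 20%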;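 also: preformed 24 hr biofilms exposed to compound for 48 hr; 0% = biofilm without compound and 100% = blank killed by clotrimazole plus chlorhexidine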
FAK blocker = FAK kinase inhibitors, primary screen, biochemical. Focal adhesion kinase 1 (Homo sapiens), Q05397. biochemical FAK kinase activity assay. inhibition, %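 (tested at 7 µM)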. 0.84% of 97,000 active. AID 727, 2007;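 also: 0% = DMSO and 100% = reference compound high control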
FAK inh confirm = FAK kinase inhibitors, retest, confirmation, biochemical; shares compounds with FAK blocker; 28% of 750 active; FAK kinase biochemical inhibition assay; inhibition, % at 7 µM
* = called active by the depositor; / = no result given. Compounds with a hit are over-represented: about 6.9% of the library has one in this group of screens. Rule as the data show it, unless noted: active = inhibition above about 19%; inactive = the rest.

SMILES | PostGolgi ctrl | PostGolgi yeast | PTK2B oligo ant | tolC growth inh | Candida biofilm | FAK blocker | FAK inh confirm
COc1cccc(NS(=O)(=O)c2cc(C)sc2C)c1 | 18 | -1 | -1.4 | 1 | 7 | 1 | /
Cc1oc2c(c1C(=O)c1ccccc1)C(=O)C(=O)c1ccccc1-2 | 43* | 27 | -2.2 | / | 1 | 30* | 22*
CCn1c(C(=O)N2CCc3ccccc3C2)cc2oc3ccccc3c21 | 34* | -2 | -0.81 | / | 3 | 0 | /
O=C(NC12CC3CC(CC(C3)C1)C2)N1CCC(O)(c2ccc3c(c2)OCO3)CC1 | 10 | 3 | 0.25 | -11 | 6 | -7 | /
Cc1nn(Cc2ccc(C(=O)Nc3nccs3)cc2)c(C)c1Cl | -4 | 17 | -1.2 | 20 | 7 | 22* | 3
CN(CCO)c1nc(N)c2c(N)nc3c(c2c1C#N)CC(=O)N3C1CCCC1 | 6 | 1 | / | / | 4 | 35* | 0
O=C(NC1(O)C(=O)c2ccccc2C1=O)c1ccccc1 | 3 | -3 | 0.11 | -18 | / | 22* | 7
Oc1ccccc1-c1cc(-c2ccc3c(c2)OCCO3)n[nH]1 | 4 | 2 | -1.7 | 99* | 2 | / | /
c1ccc2c(-c3nc(-c4ccncc4)no3)cccc2c1 | 23 | 1 | 0.29 | 4 | 3 | 2 | /
Cc1ccc2nc3c(cc(C(N)=S)c(=N)n3CCCOC(C)C)c(=O)n2c1 | 9 | 0 | -0.43 | 3 | 2 | 28* | -2
O=C1C(=O)c2c(C(=O)c3ccccc3)coc2-c2ccccc21 | 45* | 59* | -3.6* | / | -1 | 32* | 20*
CCOC(=O)c1cnc2c(Cl)c(Cl)ccc2c1N1CCN(C)CC1 | 4 | -5 | 0.47 | 14 | -3 | 2 | /
O=C1c2ccccc2C(=O)C1c1ccc2ccccc2n1 | 13 | -6 | -0.61 | -13 | -5 | / | /
Cc1ccc(N2C(=O)[C@@H]3[C@H](C2=O)C2c4ccccc4C=CN2[C@@H]3C(=O)c2ccco2)cc1 (some centres undefined) | 14 | 2 | -0.62 | 8 | / | 32* | 14
O=C(Nc1cccc(-c2nc3ccccc3[nH]2)c1)c1cccc(NC(=O)c2ccco2)c1 | 0 | -8 | -2.5 | 13 | 2 | 71* | 62*
Cc1cc(OCC(=O)Nc2ccc(N3CCCC3)cc2)cc(C)c1Cl | 14 | 2 | -1.1 | / | -3 | 33* | 17
Cn1c(=O)[nH]c(=O)c2c1nc(Br)n2CCCSc1nc2ccccc2o1 | -8 | 5 | -0.51 | 23 | 3 | 19* | 1
CCOC(=O)C1=C(c2ccccc2)OC(N)=C(C#N)C1C1CCCCC1 (centres undefined) | 19 | -5 | -2.9 | / | 1 | 24* | 21*
CSc1nnc(Cc2cc(=O)[nH]c(=O)[nH]2)n1-c1cccc(C)c1 | -3 | 1 | 0.75 | -18 | -1 | 10 | /
COc1c(C)cc(S(=O)(=O)N2CCCC2)c(C)c1C | 16 | 4 | -0.35 | / | -2 | 0 | /
Cc1n[nH]c(C)c1N=Nc1cc(Cl)ccc1Cl | 13 | -16 | -1.2 | / | / | 41* | 21*
Cc1cc(NCCCN2CCOCC2)n2nc(C)c(-c3ccccc3)c2n1 | 8 | 6 | -1.3 | -1 | -8 | 0 | /
Nn1c(SCC(=O)Nc2ccc3c(c2)OCO3)nnc1C1CCCCC1 | -2 | 11 | / | 0 | 7 | 0 | /
O=C(NCCc1ccc(Cl)cc1)C1CCCN(S(=O)(=O)c2cnc[nH]2)C1 (centres undefined) | 3 | -7 | / | -8 | 25* | 4 | /
COc1ccc(-c2[nH]c(-c3cccc(OC)c3)nc2SCC(=O)NCc2ccco2)cc1 | 8 | -4 | / | 67* | 6 | 1 | /
CC1CCCCN1C(=O)c1cc(-c2ccc(Cl)c(Cl)c2)on1 (centres undefined) | 18 | -4 | -0.47 | 57 | 6 | -2 | /
Cn1c(C(=O)N2CCN(C(=O)c3ccco3)CC2)cc2c(=O)n(C)c3ccccc3c21 | 35* | -10 | / | 32 | 3 | 19* | 4
CCOc1ccc(C(=S)NC2CCCCC2)cc1OC | 7 | 0 | -0.46 | / | / | 2 | /
Oc1ccc(NCc2ccccc2OCc2ccccc2F)cc1 | 9 | 0 | 0.67 | / | / | 35* | -1
COc1cc(C2Nc3ccc4ncccc4c3C3=C2C(=O)CCC3)cc(OC)c1O (centres undefined) | 3 | 4 | -0.32 | -6 | 8 | 48* | 29*

Compound activity deposited in PubChem by several laboratories.
